The results in this text go back to ChEMBL document CHEMBL5523688, “Selective targeting of human TET1 by cyclic peptide inhibitors: Insights from biochemical profiling” (Bioorg Med Chem, 2024).

The nature of assay [1]: Selectivity ratio of pIC50 for inhibition of N-terminal 3xFlag-tagged recombinant human TET1 catalytic domain (E1418 to V2136 residues) expressed in baculovirus infected Sf9 cells to pIC50 for inhibition of recombinant human TET3 catalytic domain (E824 to I1795 residues) expressed in baculovirus infected Sf9 cells.
The target of assay [2] is T1, Methylcytosine dioxygenase TET3 (Homo sapiens, UniProt O43151). In words: Inhibition of recombinant human TET3 catalytic domain (E824 to I1795 residues) expressed in baculovirus infected Sf9 cells using 5-methylcytosine as substrate preincubated for 10 mins followed by substrate and DNA-cofactor addition measured after 10 mins by Alphascreen assay.
In assay [3] the target is T2, Methylcytosine dioxygenase TET1 (Homo sapiens, UniProt Q8NFU7). The experiment in a line: Inhibition of N-terminal 3xFlag-tagged recombinant human TET1 catalytic domain (E1418 to V2136 residues) expressed in baculovirus infected Sf9 cells using 5-methylcytosine as substrate preincubated for 10 mins followed by substrate and DNA-cofactor addition measured after 30 mins by Alphascreen assay. Put shortly: (§1)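 TET1 catalytic domain (E1418–V2136, Sf9 baculovirus) at 2 nM was preincubated 10 min with inhibitor (1% DMSO) in HEPES 50 mM pH 7.3, 150 mM NaCl, 0.1% BSA, 0.01% Tween-20. Reaction was started with ascorbate 200 µM, Fe(II) 20 µM, 2OG 20 µM and 5mC ssDNA 10 nM, run 30 min, then EDTA-quenched. Anti-5hmC antibody with AlphaScreen beads, 45–60 min, luminescence read. Three independent replicates.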
In general terms: Bead proximity is the source of the signal in Alpha formats.

Assay [4] concerns the target Methylcytosine dioxygenase TET2 (Homo sapiens, UniProt Q6N021). The experiment in a line: Inhibition of N-terminal His-tagged recombinant human TET2 catalytic domain LCIdel mutant (D1129 to G1936 residues with Y1481 to N1843 replaced by 3 x GGGGS linker) expressed in Escherichia coli BL21 (DE3) using 5-methylcytosine as substrate preincubated for 10 mins followed by substrate and DNA-cofactor addition measured after 10 mins by Alphascreen assay.

The target of assay [5] is T2, Methylcytosine dioxygenase TET1. The experiment in a line: Inhibition of FLAG-tagged human TET1 catalytic domain (E1418 to V2136 residues) expressed in doxycycline induced human U2OS cells assessed as reduction in 5-hydroxymethylcytosine level at 50 to 100 uM incubated for 24 hrs by immunofluorescence assay. The format is cell-based. The conditions noted are these: dose 50-100 µM. A digest of the protocol: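 U2OS cells stably carrying dox-inducible FLAG-tagged TET1 catalytic domain (E1418–V2136), 5,000/well, seeded 4 h at 37 °C in DMEM with Tet-approved 10% FBS, pen/strep and L-glutamine. Doxycycline 1 µg/mL induction plus compound dosing (1% DMSO final) for 24 h. After fixation, cells were co-stained with anti-5hmC and anti-FLAG antibodies plus DAPI, then imaged. Read-out was mean 5hmC fluorescence in FLAG-positive cells.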

Assay [6] shares this target. The experiment in a line: Inhibition of FLAG-tagged human TET1 catalytic domain (E1418 to V2136 residues) expressed in doxycycline induced human U2OS cells assessed as reduction in 5-hydroxymethylcytosine level at 30 to 100 uM incubated for 24 hrs by immunofluorescence assay. The format is cell-based. The note with it: dose 30-100 µM. Put shortly: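 U2OS cells stably carrying dox-inducible FLAG-tagged TET1 catalytic domain were seeded at 5,000/well in DMEM with Tet-approved FBS (10%), penicillin/streptomycin and L-glutamine, then held 4 h at 37 °C. Induction used doxycycline 1 μg/mL alongside compound (1% DMSO final) for 24 h. Cells were fixed, permeabilised, blocked, immunostained (rabbit polyclonal oxidised-cytosine antibody 1:500, anti-FLAG 1:1000, 16 h) and DAPI-counterstained. Mean staining intensity of FLAG-TET1 cells was imaged.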

Assay [7] has the same target. The experiment in a line: Inhibition of N-terminal 3xFlag-tagged recombinant human TET1 catalytic domain (E1418 to V2136 residues) expressed in baculovirus infected Sf9 cells using 5-methylcytosine as substrate assessed as change in pIC50 preincubated for 10 mins followed by substrate and DNA-cofactor addition measured after 30 mins by Alphascreen assay. The conditions noted are these: time 40.0 min. A digest of the protocol:
as §1

Assay [8] concerns Methylcytosine dioxygenase TET2 (Homo sapiens), Q6N021 [UNDEFINED MUTATION]. The conditions noted are these: time 20.0 min.
Assay [9] deals with T1, Methylcytosine dioxygenase TET3. In words: Inhibition of recombinant human TET3 catalytic domain (E824 to I1795 residues) expressed in baculovirus infected Sf9 cells using 5-methylcytosine as substrate assessed as change in pIC50 preincubated for 10 mins followed by substrate and DNA-cofactor addition measured after 10 mins by Alphascreen assay. The conditions noted are these: time 20.0 min.

Activity calls are given as the source filed them. The calls are words filed in the database; no cut-off is given here.

Usually pIC50 stands for the IC50 on a negative log10 scale, so that one unit is a factor of ten.

T2 sequence (Q8NFU7 whole entry, the tested form may be a part): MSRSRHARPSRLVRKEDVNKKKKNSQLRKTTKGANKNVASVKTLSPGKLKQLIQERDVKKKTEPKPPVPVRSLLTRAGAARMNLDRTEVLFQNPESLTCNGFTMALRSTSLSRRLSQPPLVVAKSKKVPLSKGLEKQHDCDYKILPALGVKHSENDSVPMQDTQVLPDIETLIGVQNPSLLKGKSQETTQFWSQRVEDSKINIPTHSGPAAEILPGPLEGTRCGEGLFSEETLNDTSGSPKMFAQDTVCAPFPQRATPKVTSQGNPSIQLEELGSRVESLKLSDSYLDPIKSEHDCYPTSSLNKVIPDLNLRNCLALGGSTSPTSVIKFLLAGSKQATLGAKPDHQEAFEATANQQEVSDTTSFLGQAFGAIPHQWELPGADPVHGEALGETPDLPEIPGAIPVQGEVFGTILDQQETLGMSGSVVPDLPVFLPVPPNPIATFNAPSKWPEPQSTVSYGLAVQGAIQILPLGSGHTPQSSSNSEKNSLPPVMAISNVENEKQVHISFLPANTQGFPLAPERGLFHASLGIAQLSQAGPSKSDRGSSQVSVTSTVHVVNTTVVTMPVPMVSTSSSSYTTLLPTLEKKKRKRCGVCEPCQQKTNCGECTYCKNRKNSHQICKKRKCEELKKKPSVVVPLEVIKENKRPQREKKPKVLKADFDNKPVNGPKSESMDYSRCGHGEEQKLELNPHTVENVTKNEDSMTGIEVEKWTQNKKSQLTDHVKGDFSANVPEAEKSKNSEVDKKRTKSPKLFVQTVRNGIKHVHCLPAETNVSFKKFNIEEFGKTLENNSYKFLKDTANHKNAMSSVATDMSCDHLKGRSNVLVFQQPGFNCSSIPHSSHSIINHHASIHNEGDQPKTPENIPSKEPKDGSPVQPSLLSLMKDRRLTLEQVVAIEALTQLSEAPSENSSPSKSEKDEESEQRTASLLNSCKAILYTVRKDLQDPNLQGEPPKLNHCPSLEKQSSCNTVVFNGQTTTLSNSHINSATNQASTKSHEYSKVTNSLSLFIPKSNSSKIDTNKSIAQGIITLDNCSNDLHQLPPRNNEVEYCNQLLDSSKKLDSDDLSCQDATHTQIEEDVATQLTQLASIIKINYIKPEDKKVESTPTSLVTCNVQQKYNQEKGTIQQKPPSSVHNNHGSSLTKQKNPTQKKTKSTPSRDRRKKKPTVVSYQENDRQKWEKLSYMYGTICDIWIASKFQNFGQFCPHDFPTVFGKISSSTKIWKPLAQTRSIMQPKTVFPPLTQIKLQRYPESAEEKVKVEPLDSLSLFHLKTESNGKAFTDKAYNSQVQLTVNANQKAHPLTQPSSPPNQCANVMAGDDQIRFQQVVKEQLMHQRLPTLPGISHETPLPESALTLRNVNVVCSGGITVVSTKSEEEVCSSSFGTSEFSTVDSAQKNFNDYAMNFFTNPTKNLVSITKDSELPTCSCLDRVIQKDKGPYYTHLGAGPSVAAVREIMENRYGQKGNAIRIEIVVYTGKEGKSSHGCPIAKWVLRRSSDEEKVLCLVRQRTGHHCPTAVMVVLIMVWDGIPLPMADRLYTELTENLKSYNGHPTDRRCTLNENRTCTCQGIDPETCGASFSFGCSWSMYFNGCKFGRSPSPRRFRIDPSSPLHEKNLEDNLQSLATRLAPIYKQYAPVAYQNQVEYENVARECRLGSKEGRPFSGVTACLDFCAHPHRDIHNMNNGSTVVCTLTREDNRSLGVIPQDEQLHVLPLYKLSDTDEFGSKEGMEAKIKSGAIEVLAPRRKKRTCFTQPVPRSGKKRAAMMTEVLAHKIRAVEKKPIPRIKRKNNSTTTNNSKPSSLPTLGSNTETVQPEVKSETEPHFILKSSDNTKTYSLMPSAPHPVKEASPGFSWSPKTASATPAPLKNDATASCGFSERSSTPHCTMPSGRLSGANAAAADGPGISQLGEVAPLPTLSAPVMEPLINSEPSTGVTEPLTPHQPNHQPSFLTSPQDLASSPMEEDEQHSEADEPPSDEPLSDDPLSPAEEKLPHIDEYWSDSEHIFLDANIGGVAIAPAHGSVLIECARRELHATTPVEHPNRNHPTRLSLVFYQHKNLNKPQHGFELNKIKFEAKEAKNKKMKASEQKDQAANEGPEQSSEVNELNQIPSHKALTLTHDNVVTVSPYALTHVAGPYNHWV
T1 sequence (O43151 whole entry, the tested form may be a part): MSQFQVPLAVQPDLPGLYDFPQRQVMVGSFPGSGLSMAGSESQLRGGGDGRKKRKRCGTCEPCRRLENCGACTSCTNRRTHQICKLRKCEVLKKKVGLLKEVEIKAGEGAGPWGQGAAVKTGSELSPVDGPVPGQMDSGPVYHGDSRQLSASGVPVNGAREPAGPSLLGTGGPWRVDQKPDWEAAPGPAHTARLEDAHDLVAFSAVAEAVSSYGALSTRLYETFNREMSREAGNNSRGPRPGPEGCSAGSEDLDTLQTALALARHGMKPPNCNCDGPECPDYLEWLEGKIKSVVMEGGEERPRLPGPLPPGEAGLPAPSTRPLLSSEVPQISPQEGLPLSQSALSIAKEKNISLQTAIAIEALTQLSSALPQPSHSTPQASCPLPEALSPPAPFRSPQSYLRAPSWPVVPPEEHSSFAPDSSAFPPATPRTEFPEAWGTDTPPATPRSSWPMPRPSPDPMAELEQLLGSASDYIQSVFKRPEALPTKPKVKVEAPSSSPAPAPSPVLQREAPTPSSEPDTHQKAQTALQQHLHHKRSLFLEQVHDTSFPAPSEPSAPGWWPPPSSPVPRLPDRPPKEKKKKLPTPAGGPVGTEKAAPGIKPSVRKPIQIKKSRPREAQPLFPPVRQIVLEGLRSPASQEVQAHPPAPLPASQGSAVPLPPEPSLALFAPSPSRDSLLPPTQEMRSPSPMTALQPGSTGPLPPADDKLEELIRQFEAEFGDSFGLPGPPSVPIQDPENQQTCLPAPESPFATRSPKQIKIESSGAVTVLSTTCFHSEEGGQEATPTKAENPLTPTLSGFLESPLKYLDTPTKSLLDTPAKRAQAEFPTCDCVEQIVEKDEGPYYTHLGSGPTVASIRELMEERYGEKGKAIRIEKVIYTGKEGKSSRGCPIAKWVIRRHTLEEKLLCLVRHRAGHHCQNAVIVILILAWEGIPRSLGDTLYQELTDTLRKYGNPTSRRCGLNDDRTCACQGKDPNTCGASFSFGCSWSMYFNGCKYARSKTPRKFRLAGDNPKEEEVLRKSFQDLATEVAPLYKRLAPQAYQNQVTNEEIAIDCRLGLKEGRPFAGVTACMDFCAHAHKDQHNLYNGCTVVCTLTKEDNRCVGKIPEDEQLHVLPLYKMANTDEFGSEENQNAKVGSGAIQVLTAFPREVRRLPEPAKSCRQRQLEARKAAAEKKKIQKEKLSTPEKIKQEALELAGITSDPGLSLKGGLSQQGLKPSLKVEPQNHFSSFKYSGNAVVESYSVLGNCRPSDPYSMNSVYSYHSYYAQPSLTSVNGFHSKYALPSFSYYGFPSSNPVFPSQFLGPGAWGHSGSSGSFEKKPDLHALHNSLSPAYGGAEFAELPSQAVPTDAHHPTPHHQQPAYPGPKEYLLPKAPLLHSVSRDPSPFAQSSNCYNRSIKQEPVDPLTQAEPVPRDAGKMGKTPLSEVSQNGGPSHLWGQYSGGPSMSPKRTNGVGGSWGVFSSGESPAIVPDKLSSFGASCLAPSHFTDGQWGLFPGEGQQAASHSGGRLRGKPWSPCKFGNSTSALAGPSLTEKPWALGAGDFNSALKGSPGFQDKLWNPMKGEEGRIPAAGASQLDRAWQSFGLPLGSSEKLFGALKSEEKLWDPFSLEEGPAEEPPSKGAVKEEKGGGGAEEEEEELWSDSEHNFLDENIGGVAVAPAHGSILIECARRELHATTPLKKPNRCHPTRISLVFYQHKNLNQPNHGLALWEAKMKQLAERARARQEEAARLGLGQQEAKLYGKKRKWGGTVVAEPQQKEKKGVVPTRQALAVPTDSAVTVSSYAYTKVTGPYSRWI

On to `CC[C@H](C)[C@@H]1NC(=O)[C@H](CC(C)C)NC(=O)[C@@H](Cc2ccc(O)cc2)NC(=O)CSC[C@@H](C(=O)NCC(=O)N[C@@H](CO)C(=O)NCC(=O)N[C@@H](CO)C(=O)N[C@@H](CC(=O)O)C(=O)N[C@@H](Cc2ccc(O)cc2)C(=O)N[C@@H](CCCCN)C(=O)N[C@@H](CC(=O)O)C(=O)N[C@@H](CC(=O)O)C(=O)N[C@@H](CC(=O)O)C(=O)N[C@@H](CC(=O)O)C(=O)N[C@@H](CCCCN)C(N)=O)NC(=O)[C@H](CO)NC(=O)[C@H](Cc2c[nH]cn2)NC(=O)[C@H](CCC(=O)O)NC(=O)[C@H](Cc2c[nH]c3ccccc23)NC(=O)[C@H](Cc2c[nH]c3ccccc23)NC(=O)[C@H]([C@@H](C)O)NC(=O)[C@H](Cc2ccc(O)cc2)NC(=O)[C@H](Cc2ccc(O)cc2)NC(=O)[C@H](C)NC(=O)[C@H](Cc2ccc(O)cc2)NC1=O`, for which the Ratio pIC50 in assay [1] was found to be 58. The IC50 was 23.4 µM in assay [2] (read-out: pIC50 (converted)) and 0.407 µM in [3] (read-out: pIC50 (converted)). The pIC50 in assay [4] is listed as 4.59.
In the case of `CC[C@H](C)[C@@H]1NC(=O)[C@H](CC(C)C)NC(=O)[C@@H](Cc2ccc(O)cc2)NC(=O)CSC[C@H](C(=O)N[C@@H](Cc2ccc(O)cc2)C(=O)NCC(=O)N[C@@H](CCCNC(=N)N)C(=O)N[C@@H](CCCCN)C(=O)N[C@@H](CCCCN)C(=O)N[C@@H](CCCNC(=N)N)C(=O)N[C@@H](CCCNC(=N)N)C(=O)N[C@@H](CCC(N)=O)C(=O)N[C@@H](CCCNC(=N)N)C(=O)N[C@@H](CCCNC(=N)N)C(N)=O)NC(=O)[C@H](CO)NC(=O)[C@H](Cc2c[nH]cn2)NC(=O)[C@H](CCC(=O)O)NC(=O)[C@H](Cc2c[nH]c3ccccc23)NC(=O)[C@H](Cc2c[nH]c3ccccc23)NC(=O)[C@H]([C@@H](C)O)NC(=O)[C@H](Cc2ccc(O)cc2)NC(=O)[C@H](Cc2ccc(O)cc2)NC(=O)[C@H](C)NC(=O)[C@H](Cc2ccc(O)cc2)NC1=O`, the inhibition result in [5] was “Active”. Besides, the IC50 in [2] (read-out: IC50) was over 100 µM; in assay [2] (read-out: pIC50 (converted)), 0.182 µM; in assay [3] (read-out: IC50) it was 0.25 µM; in assay [3] (read-out: pIC50 (converted)) it was 0.0182 µM. Besides, the pIC50 in assay [4] is given as 6.91.
With `N=C(N)NCCC[C@H](NC(=O)[C@H](CCCNC(=N)N)NC(=O)[C@H](CCCNC(=N)N)NC(=O)[C@H](CCCNC(=N)N)NC(=O)[C@H](CCCNC(=N)N)NC(=O)[C@H](CCCNC(=N)N)NC(=O)[C@H](CCCNC(=N)N)NC(=O)[C@@H](N)CCCNC(=N)N)C(=O)O`, the results for the IC50 in [2] (read-out: pIC50 (converted)) and in [3] (read-out: pIC50 (converted)) were over 100 µM and 0.251 µM, respectively. The inhibition entry in assay [6] was “Active”. Moreover, the pIC50 in assay [4] turned out to be 6.45.
As to `CC[C@H](C)[C@@H]1NC(=O)[C@H](CC(C)C)NC(=O)[C@@H](Cc2ccc(O)cc2)NC(=O)CSC[C@@H](C(N)=O)NC(=O)[C@H](C)NC(=O)[C@H](Cc2c[nH]cn2)NC(=O)[C@H](CCC(=O)O)NC(=O)[C@H](Cc2c[nH]c3ccccc23)NC(=O)[C@H](Cc2c[nH]c3ccccc23)NC(=O)[C@H]([C@@H](C)O)NC(=O)[C@H](Cc2ccc(O)cc2)NC(=O)[C@H](Cc2ccc(O)cc2)NC(=O)[C@H](C)NC(=O)[C@H](Cc2ccc(O)cc2)NC1=O`, the results for the IC50 in assay [2] (read-out: pIC50 (converted)) and in assay [3] (read-out: pIC50 (converted)) were 6.31 µM and 0.417 µM, respectively. Further, the deltapIC50 in [7] is -0.1; in assay [8], -0.02; in assay [9], -0.08. Besides, the pIC50 in [4] was 4.68.
With `N=C(N)NCCC[C@H](NC(=O)[C@H](CCCNC(=N)N)NC(=O)[C@H](CCCNC(=N)N)NC(=O)[C@H](CCC(N)=O)NC(=O)[C@H](CCCNC(=N)N)NC(=O)[C@H](CCCNC(=N)N)NC(=O)[C@H](CCCCN)NC(=O)[C@H](CCCCN)NC(=O)[C@H](CCCNC(=N)N)NC(=O)CNC(=O)[C@@H](N)Cc1ccc(O)cc1)C(=O)O`, the IC50 in [2] (read-out: pIC50 (converted)) was over 100 µM; in assay [3] (read-out: pIC50 (converted)), 1.15 µM. Also, in assay [6], the inhibition entry is “Active”. For the same compound, the pIC50 in assay [4] worked out at 5.39.
As for `CC[C@H](C)[C@@H]1NC(=O)[C@H](CC(C)C)NC(=O)[C@@H](Cc2ccc(O)cc2)NC(=O)CSC[C@@H](C(N)=O)NC(=O)[C@H](CO)NC(=O)[C@H](Cc2c[nH]cn2)NC(=O)[C@H](CCC(=O)O)NC(=O)[C@H](C)NC(=O)[C@H](Cc2c[nH]c3ccccc23)NC(=O)[C@H]([C@@H](C)O)NC(=O)[C@H](Cc2ccc(O)cc2)NC(=O)[C@H](Cc2ccc(O)cc2)NC(=O)[C@H](C)NC(=O)[C@H](Cc2ccc(O)cc2)NC1=O`, the values for the IC50 in assay [2] (read-out: pIC50 (converted)) and in assay [3] (read-out: pIC50 (converted)) were 15.1 µM and 13.8 µM, respectively. Besides, the deltapIC50 in [7] was -1.63; in assay [8], under -0.7; in [9], -0.46. Further, the pIC50 in assay [4] is on record as under 4.
As to `CC(C)C[C@@H]1NC(=O)[C@@H](Cc2ccc(O)cc2)NC(=O)CSC[C@@H](C(N)=O)NC(=O)[C@H](CO)NC(=O)[C@H](Cc2c[nH]cn2)NC(=O)[C@H](CCC(=O)O)NC(=O)[C@H](Cc2c[nH]c3ccccc23)NC(=O)[C@H](Cc2c[nH]c3ccccc23)NC(=O)[C@H]([C@@H](C)O)NC(=O)[C@H](Cc2ccc(O)cc2)NC(=O)[C@H](Cc2ccc(O)cc2)NC(=O)[C@H](C)NC(=O)[C@H](Cc2ccc(O)cc2)NC(=O)[C@H](C)NC1=O`, the IC50 in assay [2] (read-out: pIC50 (converted)) was 13.8 µM; in [3] (read-out: pIC50 (converted)) it was 1.23 µM. For the same compound, the figures for the deltapIC50 in assay [7], in assay [8] and in assay [9] were -0.57, -0.29 and -0.42, respectively. Further, the pIC50 in [4] is 4.41.
For `CC[C@H](C)[C@@H]1NC(=O)[C@H](C)NC(=O)[C@@H](Cc2ccc(O)cc2)NC(=O)CSC[C@@H](C(N)=O)NC(=O)[C@H](CO)NC(=O)[C@H](Cc2c[nH]cn2)NC(=O)[C@H](CCC(=O)O)NC(=O)[C@H](Cc2c[nH]c3ccccc23)NC(=O)[C@H](Cc2c[nH]c3ccccc23)NC(=O)[C@H]([C@@H](C)O)NC(=O)[C@H](Cc2ccc(O)cc2)NC(=O)[C@H](Cc2ccc(O)cc2)NC(=O)[C@H](C)NC(=O)[C@H](Cc2ccc(O)cc2)NC1=O`, the results for the IC50 in [2] (read-out: pIC50 (converted)) and in assay [3] (read-out: pIC50 (converted)) were 11 µM and 3.09 µM, respectively. For the same compound, the deltapIC50 is -0.97 in assay [7], -0.31 in assay [8] and -0.32 in assay [9]. Also, in [4], the pIC50 is listed as 4.38.
